Screening results as filed in PubChem.
Sampled rows, rich in hits. Any-hit rate of the full collection: about 3.5%.
MrgX1 antag: antagonists of human MrgX1 receptor; AID 588676; B-score at 10 µM; MRGX1-HEK293 calcium flux, Fluo-4, BAM8-22 antagonism; hits give low values; Q96LB2; 310,000 tested, 1.3% active;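 active = calcium-response B-score plate-corrected more than 3 library SD below zero, starting fluorescence within 5 deviations, no agonist response on first addition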;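 also: peak minus trough fluorescence over baseline after final BAM8-22 challenge near maximal dose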
Target sequence (Q96LB2 whole entry, looked up): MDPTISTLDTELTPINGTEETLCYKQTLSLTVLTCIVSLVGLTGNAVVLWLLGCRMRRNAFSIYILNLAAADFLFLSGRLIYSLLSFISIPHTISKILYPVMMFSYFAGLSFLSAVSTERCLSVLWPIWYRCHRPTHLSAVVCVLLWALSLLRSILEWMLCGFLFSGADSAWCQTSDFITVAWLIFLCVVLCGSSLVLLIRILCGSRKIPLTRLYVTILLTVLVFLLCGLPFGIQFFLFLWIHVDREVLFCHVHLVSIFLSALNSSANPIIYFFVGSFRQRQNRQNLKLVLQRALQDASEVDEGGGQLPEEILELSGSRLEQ
MrgX1 ag: agonists of human MrgX1 receptor. Q96LB2. MrgX1-HEK293 cells, Fluo-4 calcium fluorescence, agonist mode; hits give high values. B-score at 10 µM. 310,000 tested, 0.44% active. AID 588627;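 active = calcium response B-score plate-corrected fluorescence ratio at least 3 library SD, with starting fluorescence B-score inside 5 SD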
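System – MrgX1-expressing HEK293 cells · Incubation – cells plated overnight, dye loaded 0.5 h 37 °C, 0.5 h room temperature · Technique – kinetic Fluo-4 NW fluorescence of intracellular calcium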
RGS4 inh: inhibitors of human RGS4; P49798; HEK293 M3R/RGS4 inducible, Fluo-4 calcium flux; hits give high values; triggered by carbachol at its EC20; B-score at 10 µM; 310,000 tested, 0.45% active; AID 463165;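 active = B-score, a plate-corrected calcium signal, over three deviations above library mean, with baseline fluorescence within five deviations of library mean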;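 also: RGS4 expression induced by doxycycline in cells with stable M3 receptor; B-score is computed from the integrated fluorescence ratio over baseline after carbachol; higher B-score means a larger calcium signal and so more RGS4 inhibition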
Target sequence (P49798 whole entry, looked up): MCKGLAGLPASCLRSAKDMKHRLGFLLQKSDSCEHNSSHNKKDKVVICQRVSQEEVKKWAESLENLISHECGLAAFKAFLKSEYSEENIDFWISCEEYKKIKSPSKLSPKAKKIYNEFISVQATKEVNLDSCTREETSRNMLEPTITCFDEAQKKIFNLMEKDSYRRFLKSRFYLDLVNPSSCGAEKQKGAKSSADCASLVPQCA
RGS4 pot: RGS4 potentiation or activation. HEK293 M3R/inducible RGS4, carbachol calcium flux Fluo4; hits give low values. 310,000 tested, 0.92% active. B-score at 10 µM;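 active = B-score of the integrated calcium signal more than 4 SD below the library mean, with starting fluorescence not abnormally high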;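 also: negative B-score means reduced calcium response which marks RGS4 activation or potentiation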
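System – HEK293 FlpIn-TREx cells, stable M3R, doxycycline-inducible RGS4 · Reagent – ECmax carbachol challenge · Times – compound preincubation 20 min at room temperature before agonist · Technique – Fluo4 fluorescence kinetic imaging of calcium · Measure – B score of integrated Fluo4 ratio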
MrgX1 allo act: allosterically activates human MrgX1 receptor signaling. 310,000 tested, 0.63% active. B-score at 10 µM. Q96LB2. MrgX1-HEK293, Fluo-4 calcium flux, FDSS; hits give high values;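 active = plate-corrected calcium response at least 3 library SD above typical, normal starting fluorescence, not activating the receptor alone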;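 also: compound read alongside a low EC10 to EC30 dose of BAM8-22 agonist; peak minus trough fluorescence over baseline measured at the second addition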
MrgX1 allo conf: reconfirmed allosteric activator of human MrgX1 receptor. shares compounds with MrgX1 allo act. MrgX1-HEK293, Fluo-4 calcium fluorescence, FDSS. activation (ratio percentage), % at 10 µM. 1,200 tested, 13% active;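 active = ratio at least 3 SD above the weak peptide control, stable starting fluorescence, no direct agonism earlier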;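 also: compound followed by low BAM8-22 agonist challenge near EC20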
HEK293 Ca flux: MrgX1 antagonist counter-screen hit in parental HEK293 cells; fluorescence ratio F(max-min)/F0 at 10 µM; shares compounds with MrgX1 antag; Fluo-4 calcium fluorescence, FDSS; 4,000 tested, 2% active;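 active = duplicate-averaged calcium fluorescence ratio at least three times the standard deviation of buffer wells, a nonspecific response in parental cells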
HEK293 Ca counter: MrgX1 allosteric activator counter-screen hit in parental HEK293 cells; shares compounds with MrgX1 antag; 4,000 tested, 0.4% active; parental HEK293 calcium flux, Fluo-4 fluorescence ratio; hits give high values; fluorescence ratio F(max-min)/F0 at 10 µM; AID 624114;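 active = calcium fluorescence ratio, averaged over duplicates, at least 3 SD of the buffer-well ratio, meaning a nonspecific response in receptor-free cells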;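 also: untransfected parental HEK293 lacking MrgX1 used as counterscreen for MrgX1 allosteric activators; fluorescence change taken during the second addition on a kinetic imager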
HEK293 Ca cntr2: activity in parental HEK293 cells lacking MrgX1 receptor; 4,000 tested, 8.7% active; AID 624115; shares compounds with MrgX1 antag; Fluo-4 calcium fluorescence (FDSS); hits give high values; fluorescence ratio F(max-min)/F0 at 10 µM;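 active = calcium fluorescence ratio at least three times the spread of buffer wells, meaning a non-specific response in parental cells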
* marks the source's active call; other numbers are inactive results.

What do the screens show for `CCOc1ccccc1NC(=O)Cc1coc2ccc(C)cc12`?
MrgX1 antag: inactive; MrgX1 ag: inactive; RGS4 inh: inactive; RGS4 pot: inactive; MrgX1 allo act: 13.8*; MrgX1 allo conf: inactive; HEK293 Ca flux: inactive; HEK293 Ca counter: inactive; HEK293 Ca cntr2: inactive

Results for COC1(c2cc(-c3ccccc3)nc(N)n2)CCCCC1 ?
MrgX1 antag: inactive; MrgX1 ag: inactive; RGS4 inh: inactive; RGS4 pot: inactive; MrgX1 allo act: 30.7*; MrgX1 allo conf: 28.4%*; HEK293 Ca flux: inactive; HEK293 Ca counter: inactive; HEK293 Ca cntr2: inactive

What do the screens show for `Cc1cc(O)c(C(=O)/C=C/c2ccc(Cl)cc2)c(=O)o1`?
MrgX1 antag: inactive; MrgX1 ag: inactive; RGS4 inh: inactive; RGS4 pot: inactive; MrgX1 allo act: inactive

What do the screens show for `O=C(O)Cc1ccc(OCc2ccc(Cl)nc2)cc1`?
MrgX1 antag: inactive; MrgX1 ag: inactive; RGS4 inh: inactive; RGS4 pot: inactive; MrgX1 allo act: inactive

How did CC(C)(C)c1nnc(NS(=O)(=O)c2cc(Cl)ccc2Cl)s1 do in these assays?
MrgX1 antag: inactive; MrgX1 ag: inactive; RGS4 inh: inactive; RGS4 pot: inactive; MrgX1 allo act: 11.8*; MrgX1 allo conf: inactive; HEK293 Ca flux: inactive; HEK293 Ca counter: inactive; HEK293 Ca cntr2: inactive

How did COc1cc([N+](=O)[O-])ccc1NC(=O)CSc1nncn1-c1cccnc1 do in these assays?
MrgX1 antag: inactive; MrgX1 ag: inactive; RGS4 inh: inactive; RGS4 pot: inactive; MrgX1 allo act: inactive

How did Cc1oc2cc3oc(=O)c(CCC(=O)NC4CC4)c(C)c3cc2c1C do in these assays?
MrgX1 antag: inactive; MrgX1 ag: inactive; RGS4 inh: inactive; RGS4 pot: inactive; MrgX1 allo act: inactive

What do the screens show for `Cc1sc2ncn(CCn3cnc4sc(C)c(C)c4c3=O)c(=O)c2c1C`?
MrgX1 antag: inactive; MrgX1 ag: inactive; RGS4 inh: inactive; RGS4 pot: inactive; MrgX1 allo act: 13.5*; MrgX1 allo conf: inactive; HEK293 Ca flux: inactive; HEK293 Ca counter: inactive; HEK293 Ca cntr2: inactive

How did COc1cc(C(O)P(=O)(OCC(C)C)c2ccc(N(C)C)cc2)cc(OC)c1OC (stereo not given) do in these assays?
MrgX1 antag: inactive; MrgX1 ag: inactive; RGS4 inh: inactive; RGS4 pot: inactive; MrgX1 allo act: inactive

What do the screens show for `O=C(CSc1ncn(-c2ccccc2)n1)Nc1ccc(Br)cn1`?
MrgX1 antag: inactive; MrgX1 ag: inactive; RGS4 inh: inactive; RGS4 pot: inactive; MrgX1 allo act: inactive

Results for Cc1cc(-n2c(C)cc(C(=O)CCl)c2C)no1 ?
MrgX1 antag: inactive; MrgX1 ag: inactive; RGS4 inh: inactive; RGS4 pot: inactive; MrgX1 allo act: 10.1*; MrgX1 allo conf: inactive; HEK293 Ca flux: inactive; HEK293 Ca counter: inactive; HEK293 Ca cntr2: inactive

How did COC(=O)c1cccc(C(=O)N2CCC(CO)(Cc3ccccc3Cl)CC2)c1 do in these assays?
MrgX1 antag: inactive; MrgX1 ag: inactive; RGS4 inh: inactive; RGS4 pot: inactive; MrgX1 allo act: 9.93*; MrgX1 allo conf: inactive; HEK293 Ca flux: inactive; HEK293 Ca counter: inactive; HEK293 Ca cntr2: inactive

How did CCOC(=O)C(=O)Nc1nnc(CCc2ccccc2)s1 do in these assays?
MrgX1 antag: inactive; MrgX1 ag: inactive; RGS4 inh: inactive; RGS4 pot: inactive; MrgX1 allo act: 7.72*; MrgX1 allo conf: inactive; HEK293 Ca flux: inactive; HEK293 Ca counter: inactive; HEK293 Ca cntr2: inactive

What do the screens show for `Cc1ccc(Nc2cc(-n3cccn3)ncn2)c(C)c1`?
MrgX1 antag: inactive; MrgX1 ag: inactive; RGS4 inh: inactive; RGS4 pot: inactive; MrgX1 allo act: 13.7*; MrgX1 allo conf: inactive; HEK293 Ca flux: inactive; HEK293 Ca counter: inactive; HEK293 Ca cntr2: inactive

What do the screens show for `c1ccc(-c2cc3c(N4CCCCC4)ncnc3s2)cc1`?
MrgX1 antag: inactive; MrgX1 ag: inactive; RGS4 inh: inactive; RGS4 pot: inactive; MrgX1 allo act: 8.89*; MrgX1 allo conf: inactive; HEK293 Ca flux: inactive; HEK293 Ca counter: inactive; HEK293 Ca cntr2: inactive

Results for CCOC(=O)N1CCC(NS(=O)(=O)c2ccc(C)cc2)CC1 ?
MrgX1 antag: inactive; MrgX1 ag: inactive; RGS4 inh: inactive; RGS4 pot: inactive; MrgX1 allo act: 8.23*; MrgX1 allo conf: inactive; HEK293 Ca flux: inactive; HEK293 Ca counter: inactive; HEK293 Ca cntr2: inactive

What do the screens show for `c1ccc(-c2csc(-c3cccnc3)n2)cc1`?
MrgX1 antag: inactive; MrgX1 ag: inactive; RGS4 inh: inactive; RGS4 pot: inactive; MrgX1 allo act: 14.1*; MrgX1 allo conf: inactive; HEK293 Ca flux: inactive; HEK293 Ca counter: inactive; HEK293 Ca cntr2: inactive

How did CCC1(Cc2ccccc2)NC(=O)c2ccccc2O1 (stereo not given) do in these assays?
MrgX1 antag: inactive; MrgX1 ag: inactive; RGS4 inh: inactive; RGS4 pot: inactive; MrgX1 allo act: 12.4*; MrgX1 allo conf: inactive; HEK293 Ca flux: inactive; HEK293 Ca counter: inactive; HEK293 Ca cntr2: inactive

What do the screens show for `O=C(N/N=C\c1c(O)ccc2ccccc12)c1ccc(S(=O)(=O)N2CCCCC2)cc1`?
MrgX1 antag: inactive; MrgX1 ag: inactive; RGS4 inh: inactive; RGS4 pot: inactive; MrgX1 allo act: 19.6*; MrgX1 allo conf: inactive; HEK293 Ca flux: 0.418*; HEK293 Ca counter: inactive; HEK293 Ca cntr2: 65.1*

How did COc1ccc(CC(=O)NC(=S)Nc2cccc(CO)c2)cc1 do in these assays?
MrgX1 antag: inactive; MrgX1 ag: inactive; RGS4 inh: inactive; RGS4 pot: inactive; MrgX1 allo act: 7.24*; MrgX1 allo conf: inactive; HEK293 Ca flux: inactive; HEK293 Ca counter: inactive; HEK293 Ca cntr2: inactive

Results for CC(=O)c1ccc(N(C(=O)CNC(=O)c2ccco2)C(C(=O)NC2CCCC2)c2ccncc2)cc1 (stereo not given) ?
MrgX1 antag: inactive; MrgX1 ag: inactive; RGS4 inh: inactive; RGS4 pot: inactive; MrgX1 allo act: inactive
